Here are results for 1 molecule from ChEMBL document CHEMBL5149972, “Novel Antimalarial Tetrazoles and Amides Active against the Hemoglobin Degradation Pathway in Plasmodium falciparum” (J Med Chem, 2021).

≈ marks a conversion by molar mass, not a printed value.

Data set [1] can be described thus: Kinetic solubility of compound in PBS at pH 6.5 by HPLC analysis. The conditions noted are these: read-out: Kinetic_solubility. It is filed as physicochemical.
The next data set relates to Plasmodium berghei. Description: Antiplasmodial activity against liver stage Plasmodium berghei ANKA expressing GFP-Luc-SMCO infected in human HepG2-A16-CD81EGFP cells assessed as reduction in liver-stage development of luciferase-expressing parasite by luciferase reporter gene based bioluminescence assay. It is filed as functional, organism-based. An outline of the steps:
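Pb-Luc (P. berghei ANKA-GFP-Luc-SMCON) sporozoites infect HepG2-A16-CD81EGFP cells in phenol red-free DMEM with 5% FBS, glutamine, penicillin/streptomycin; compounds scored for blocking liver-stage development by luciferase signal.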

In data set [2] the test system is Plasmodium falciparum. Description: Antiplasmodial activity against Rac-N-(Pyridin-3-yl(1-(o-tolyl)-1H-tetrazol-5-yl)methyl)-N-(3-(trifluoromethyl)benzyl)Cyclopropanamine resistant Plasmodium falciparum 3D7 clone F1-B6 ring-stage parasite assessed as parasite growth inhibition incubated for 72 hrs by SYBR Green and MitoTracker Deep Red FM dye based flow cytometry. The data set is classed as functional, organism-based. A digest of the protocol: (§1)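 Clonal 3D7-A10 lines recovered after single-step selection; ring stages at 0.2% parasitemia, 1% hematocrit in RPMI-1640 with 0.5% Albumax. 72 h exposure to a 10-point 2-fold dilution series in duplicate with DMSO controls, final DMSO <0.5%. Survival read by flow cytometry, SYBR Green as nuclear stain and MitoTracker Deep Red FM as vital dye. EC₅₀ and EC₉₀ reported with fold shift relative to parental 3D7-A10.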

Data set [3] has as its system Plasmodium falciparum. Description: Antiplasmodial activity against Rac-N-(Pyridin-3-yl(1-(o-tolyl)-1H-tetrazol-5-yl)methyl)-N-(3-(trifluoromethyl)benzyl)Cyclopropanamine resistant Plasmodium falciparum 3D7 clone F2-A10 ring-stage parasite assessed as parasite growth inhibition incubated for 72 hrs by SYBR Green and MitoTracker Deep Red FM dye based flow cytometry. It is filed as functional, organism-based. An outline of the steps: as §1

The test system of data set [4] is Plasmodium falciparum. Description: Antiplasmodial activity against lab-derived KAF156 resistant Plasmodium falciparum Dd2-Pfcarl mutant infected in human RBC assessed as parasite growth inhibition incubated for 72 hrs by SYBR Green dye based fluorescence assay. The data set is classed as functional, organism-based. The conditions noted are these: Erythrocyte.
For data set [5], the system named is Plasmodium falciparum. Kind of data set: Antiplasmodial activity against chloroquine resistant Plasmodium falciparum Dd2-GC03 mutant replaced with 3D7 pfcrt sequence at endogenous pfcrt Dd2 locus infected in human RBC assessed as parasite growth inhibition incubated for 72 hrs by SYBR Green dye based fluorescence assay. It is filed as functional, organism-based. The conditions noted are these: Erythrocyte. A digest of the protocol: (§2)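 Gene-edited Dd2 lines with the endogenous pfcrt locus replaced by zinc-finger nuclease editing. Concentration-response curves run with technical duplicates at each concentration; values are the average of two biological replicates, with std dev given where more replicates were collected.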

Data set [6] deals with Plasmodium falciparum. Kind of data set: Antiplasmodial activity against Rac-N-(Pyridin-3-yl(1-(o-tolyl)-1H-tetrazol-5-yl)methyl)-N-(3-(trifluoromethyl)benzyl)Cyclopropanamine resistant Plasmodium falciparum 3D7 clone A10 ring-stage parasite assessed as parasite growth inhibition incubated for 72 hrs by SYBR Green and MitoTracker Deep Red FM dye based flow cytometry. It is filed as functional, organism-based. A digest of the protocol:
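Resistant clonal lines were tested as ring stages at 0.2% parasitemia and 1% hematocrit in RPMI-1640 with 0.5% Albumax. A 10-point 2-fold dilution series was run in duplicate with DMSO controls, final DMSO <0.5%, for 72 h. Survival was read by flow cytometry with SYBR Green as nuclear stain and MitoTracker Deep Red as vital dye. EC50 and EC90 were derived.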

Data set [7] relates to Plasmodium falciparum. Description: Antiplasmodial activity against lab-derived MMV390048 resistant Plasmodium falciparum Dd2-Pfpi4K mutant infected in human RBC assessed as parasite growth inhibition incubated for 72 hrs by SYBR Green dye based fluorescence assay. It is filed as functional, organism-based. The conditions noted are these: Erythrocyte.
The subject of data set [8] is Plasmodium falciparum. Kind of data set: Antiplasmodial activity against piperaquine and pyrimethamine resistant Plasmodium falciparum RF12 infected in human RBC assessed as parasite growth inhibition incubated for 72 hrs by SYBR Green dye based fluorescence assay. The conditions noted are these: RF12, Erythrocyte. It is filed as functional, organism-based.
Data set [9] concerns Plasmodium falciparum. Kind of data set: Antiplasmodial activity against chloroquine and piperaquine resistant Plasmodium falciparum Dd2-M343L mutant replaced with endogenous pfcrt locus with the recombinant Dd2 sequence and the PPQ resistance-conferring M343L at endogenous pfcrt Dd2 locus infected in human RBC assessed as parasite growth inhibition incubated for 72 hrs by SYBR Green dye based fluorescence assay. It is filed as functional, organism-based. Conditions: Erythrocyte. A digest of the protocol: as §2

The subject of data set [10] is Plasmodium falciparum. Kind of data set: Antiplasmodial activity against drug resistant Plasmodium falciparum Dd2 infected in human RBC assessed as parasite growth inhibition incubated for 72 hrs by SYBR Green dye based fluorescence assay. It is filed as functional, organism-based. The conditions noted are these: Plasmodium falciparum, Dd2, Erythrocyte, 72 h. A digest of the protocol:
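Blood-stage cultures at 2% hematocrit, human O+ RBCs, RPMI 1640 + 25 mM HEPES, 0.5% Albumax-I, 23 mM bicarbonate, 92 μM hypoxanthine. Start at 0.5% parasitemia; 72 h at 37°C, 5% CO₂; freeze-thaw, then SYBR Green in saponin/Triton lysis buffer, 4 h RT dark; fluorescence ex 485/em 535 nm. 10-point curves, technical duplicates or triplicates, final 0.5% DMSO; four-parameter fit gives EC₅₀; mean ± std dev of biological replicates.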

For data set [11], the system named is Plasmodium falciparum. Kind of data set: Antiplasmodial activity against Rac-N-(Pyridin-3-yl(1-(o-tolyl)-1H-tetrazol-5-yl)methyl)-N-(3-(trifluoromethyl)benzyl)Cyclopropanamine resistant Plasmodium falciparum 3D7 clone F1-C1 ring-stage parasite assessed as parasite growth inhibition incubated for 72 hrs by SYBR Green and MitoTracker Deep Red FM dye based flow cytometry. The data set is classed as functional, organism-based. A digest of the protocol:
as §1

The subject of data set [12] is Plasmodium falciparum. Kind of data set: Antiplasmodial activity against Plasmodium falciparum NF54 infected in human RBC assessed as parasite growth inhibition incubated for 72 hrs by SYBR Green dye based fluorescence assay. It is filed as functional, organism-based. Conditions: NF54, Erythrocyte.
Data set [13] in a line: Inhibition of hemozoin formation in sorbitol-synchronized early ring stage plasmodium falciparum NF54 trophozoites assessed as fold increase in free heme-Fe level at 3 times EC50 incubated for 32 hrs by flow cytometry analysis. It is filed as functional. An outline of the steps: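 Trophozoites were saponin-released (0.05%), PBS-washed, counted by flow cytometry, then hypotonically lysed and sonicated. Heme was fractionated with HEPES, SDS, pyridine and NaOH and read as Fe(III)heme–pyridine absorbance against a heme standard curve (fg/cell). Three biological replicates; Student's t-test.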

For data set [14], the system named is Plasmodium falciparum. Description: Antiplasmodial activity against Plasmodium falciparum mature stage V gametocyte assessed as inhibition of female gametocyte formation by luciferase reporter assay. It is filed as functional, organism-based.
Data set [15] concerns Plasmodium falciparum. Description: Antiplasmodial activity against chloroquine and pyrimethamine resistant Plasmodium falciparum Dd2 infected in human RBC assessed as parasite growth inhibition incubated for 72 hrs by SYBR Green dye based fluorescence assay. The conditions noted are these: Dd2, Erythrocyte. It is filed as functional, organism-based. An outline of the steps:
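O+ human RBCs at 2% hematocrit and 0.5% starting parasitemia, in RPMI 1640 with 25 mM HEPES, 0.5% Albumax-I, bicarbonate and hypoxanthine. Serial dilutions in triplicate, 0.5% DMSO final, 72 h at 37°C, 5% CO2. Frozen at −80°C, lysed with SYBR Green in saponin/Triton buffer for 4 h in the dark. Ex 485/em 535 nm. EC50 from four-parameter fit; biphasic fit where curves were biphasic.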

For data set [16], the system named is Plasmodium falciparum. Description: Antiplasmodial activity against chloroquine, atovaquone and pyrimethamine resistant Plasmodium falciparum TM90C2B infected in human RBC assessed as parasite growth inhibition incubated for 72 hrs by SYBR Green dye based fluorescence assay. It is filed as functional, organism-based. The conditions noted are these: Erythrocyte.

As to `Cc1ccccc1-n1nnnc1C(c1cccnc1)N(Cc1cccc(C(F)(F)F)c1)C1CC1` (racemic), the solubility kinetic in [1] amounted to 1.5 µg/mL (≈ 3.23 µM). Also, the EC50 in the data set with Plasmodium berghei came to 7300 nM; in the data set on Plasmodium falciparum [2] (3D7 clone F1-B6, 72 h), 550 nM; in the data set on Plasmodium falciparum [3] (3D7 clone F2-A10, 72 h), 830 nM; with Plasmodium falciparum [4], 650 nM; with Plasmodium falciparum [5] it was 890 nM; in the data set with Plasmodium falciparum [6] (3D7 clone A10, 72 h), 300 nM. For the same molecule, the EC50 is 750 nM in the data set with Plasmodium falciparum [7]; 610 nM in the data set with Plasmodium falciparum [8]; 38000 nM with Plasmodium falciparum [9]; 540 nM with Plasmodium falciparum [10]; 540 nM in the data set with Plasmodium falciparum [11] (3D7 clone F1-C1, 72 h); 480 nM with Plasmodium falciparum [12]. For the same molecule, the values for the EC50 in the data set with Plasmodium falciparum [14], with Plasmodium falciparum [15] and with Plasmodium falciparum [16] were greater than 25000 nM, 540 nM and 460 nM, respectively. The EC90 in the data set on Plasmodium falciparum [2] (3D7 clone F1-B6, time 72 hrs) stood at 1100 nM; in the data set with Plasmodium falciparum [3] (3D7 clone F2-A10, time 72 hrs) it was 1500 nM; in the data set on Plasmodium falciparum [6] (3D7 clone A10, time 72 hrs) it was 590 nM; in the data set with Plasmodium falciparum [11] (3D7 clone F1-C1, time 72 hrs), 1000 nM. In addition, in data set [13], the “fold change (FC)” value stood at 6.
